Data set [1] is described as follows: Cytotoxicity against mouse HT22 cells assessed as cell viability at 5 uM after 24 hrs by MTT assay relative to control. Format: toxicity, HT-22. To be noted: read-out: Activity. The method in brief:
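MTT was added for 2 h, then solubilising solution (10% Triton X-100 in isopropanol with 0.1 M HCl) for 2 h more. Absorbance read at 560 nm; % inhibition normalised to vehicle, and viability taken from compound-only wells.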
A general note: Formazan colour is commonly taken as a measure of viable cells.

Data set [2] has as its target Translocator protein (Mus musculus) (UniProt P50637). Briefly: Inhibition of TSPO in mouse HT22 cells assessed as inhibition of amyloid beta (1 to 42)-induced toxicity at 5 uM after 24 hrs by MTT assay relative to control. It is filed as cell-based. To be noted: HT-22. The method in brief: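 HT22 cells at 5000 per well were treated with compound (5 µM), with or without Aβ1-42 (5 µM), for 24 h at 37 °C. MTT was added for 2 h, then solubilising solution (10% Triton X-100 in isopropanol with 0.1 M HCl) for 2 h more. Absorbance read at 560 nm; % inhibition normalised to vehicle, and viability taken from compound-only wells.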

For data set [3] the target is unchanged. Briefly: Inhibition of TSPO in mouse HT22 cells assessed as inhibition of amyloid beta (1 to 42)-induced ROS generation at 5 uM after 6 hrs by DCFDA staining based fluorescence assay relative to control. The conditions noted are these: HT-22. Format: cell-based.
In another data set the target is CYP2D6 (Homo sapiens, UniProt P10635). The data set is described as follows: Inhibition of recombinant human CYP2D6 expressed in baculosomes coexpressing rabbit NADPH-P450 reudctase assessed as residual activity at 10 uM preincubated for 5 mins followed by substrate and NADP+ addition measured after 20 mins by fluorescence assay relative to control. To be noted: read-out: Activity. It is filed as ADME. A digest of the protocol: (§1)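 Vivid CYP450 kit: recombinant human CYP isozyme in Baculosomes with rabbit NADPH-P450 reductase, plus regeneration system (3.3 mM glucose-6-phosphate, 0.3 U/mL G6PDH in 100 mM potassium phosphate, pH 8.0). Mixture preincubated with sample for 5 min at 37 °C. Vivid substrate and 0.1 mM NADP+ were then added, and remaining activity read by fluorescence after 20 min.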

The next data set concerns the target CYP2C9 (Homo sapiens, UniProt P11712). The data set is described as follows: Inhibition of recombinant human CYP2C9 expressed in baculosomes coexpressing rabbit NADPH-P450 reudctase assessed as residual activity at 10 uM preincubated for 5 mins followed by substrate and NADP+ addition measured after 20 mins by fluorescence assay relative to control. It is filed as ADME. To be noted: read-out: Activity. A digest of the protocol:
as §1

For the next data set, the target named is CYP3A4 (Homo sapiens, UniProt P08684). Briefly: Inhibition of recombinant human CYP3A4 expressed in baculosomes coexpressing rabbit NADPH-P450 reudctase assessed as residual activity at 10 uM preincubated for 5 mins followed by substrate and NADP+ addition measured after 20 mins by fluorescence assay relative to control. To be noted: read-out: Activity. Format: ADME. The method in brief: as §1

The next data set concerns the target CYP2C19 (Homo sapiens, UniProt P33261). Briefly: Inhibition of recombinant human CYP2C19 expressed in baculosomes coexpressing rabbit NADPH-P450 reudctase assessed as residual activity at 10 uM preincubated for 5 mins followed by substrate and NADP+ addition measured after 20 mins by fluorescence assay relative to control. It is filed as ADME. The conditions noted are these: read-out: Activity. A digest of the protocol:
as §1

The target of data set [4] is Voltage-gated inwardly rectifying potassium channel KCNH2 (Homo sapiens, UniProt Q12809). The data set is described as follows: Inhibition of human ERG expressed in CHOK1 cells by automated patch clamp method. It is filed as cell-based, CHO-K1. Background: Patch clamp records ionic current or voltage across a cell membrane.
The subject of a further data set is Mus musculus. The data set is described as follows: Cognition enhancing effect in ICR mouse model of acute Alzheimer's disease assessed as reversal of amyloid beta (1 to 42)-induced cognitive deficit by measuring spatial working memory at 30 mg/kg, ip daily for 6 days measured on day 7 by Y maze spontaneous alteration test relative to control. It is filed as functional. A digest of the protocol: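 Male ICR mice (6 weeks, 30–33 g) received Aβ1-42 500 pmol ICV in 10% DMSO/PBS. Compound in 20% cyclodextrin was given at 30 mg/kg daily for 6 days (n = 7 per group). One day later, each mouse explored a three-arm Y-maze for 8 min, and the sequence of arm entries was used to calculate % spontaneous alternation.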

A short description of data set [5]: AUC (0 to infinity) in Sprague-Dawley rat at 10 mg/kg, po by LC-MS/MS analysis. It is filed as ADME, organism-based. Also on record: dose 10 mg/kg, route oral, time infinity. To be noted: in vivo. A digest of the protocol: (§2)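 Male SD rats, 8 weeks old, acclimatised at least 1 week; compound dissolved at 10 mg/2 mL in N-methyl-2-pyrrolidone/Tween80/water (1:2:7) by 5 min sonication, given 10 mg/kg by oral gavage at 2 mL/kg (n = 5). Heart-puncture blood drawn at 30 min and 3 h, plasma spun and stored at -70 °C. Samples mixed with carbamazepine internal standard in acetonitrile and assayed by LC-MS/MS.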

Data set [6] can be described thus: AUClast in Sprague-Dawley rat at 10 mg/kg, iv by LC-MS/MS analysis. It is filed as ADME, organism-based. Also on record: dose 10 mg/kg, route intravenous, time 0 - last. The conditions noted are these: in vivo. A digest of the protocol:
(§3)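 Male SD rats, 8 weeks old, given 10 mg/kg intravenously (n = 4). Plasma mixed with carbamazepine internal standard in acetonitrile, vortexed, centrifuged at 10,000×g, and the supernatant analysed by LC-MS/MS. Parameters reported as mean ± SD.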

A short description of data set [7]: AUClast in Sprague-Dawley rat at 10 mg/kg, po by LC-MS/MS analysis. It is filed as ADME, organism-based. More on the design: dose 10 mg/kg, route oral, time 0 - last. To be noted: in vivo. A digest of the protocol:
as §2

The nature of data set [8]: Terminal half life in Sprague-Dawley rat at 10 mg/kg, iv by LC-MS/MS analysis. Format: ADME, organism-based. To be noted: in vivo, read-out: beta t1/2. A digest of the protocol:
as §3

Data set [9] is described as follows: Terminal half life in Sprague-Dawley rat at 10 mg/kg, po by LC-MS/MS analysis. It is filed as ADME, organism-based. The conditions noted are these: in vivo, read-out: beta t1/2. A digest of the protocol: as §2
A short description of data set [10]: Cmax in Sprague-Dawley rat at 10 mg/kg, po by LC-MS/MS analysis. It is filed as ADME, organism-based. More on the design: dose 10 mg/kg, route oral. The conditions noted are these: in vivo. The method in brief: as §2
Data set [11] is described as follows: Tmax in Sprague-Dawley rat at 10 mg/kg, po by LC-MS/MS analysis. It is filed as ADME, organism-based. To be noted: in vivo. A digest of the protocol:
as §2

Data set [12] can be described thus: MRT in Sprague-Dawley rat at 10 mg/kg, iv by LC-MS/MS analysis. Format: ADME, organism-based. The conditions noted are these: in vivo. The method in brief:
as §3

Data set [13] can be described thus: Drug excretion in Sprague-Dawley rat at 10 mg/kg, iv by LC-MS/MS analysis. It is filed as ADME, organism-based. To be noted: in vivo, read-out: Drug excretion.
The nature of data set [14]: Ratio of drug level in brain to plasma in Sprague-Dawley rat at 10 mg/kg, iv at 2 hrs post dose by LC-MS/MS analysis. It is filed as ADME, organism-based. The conditions noted are these: brain and plasma, read-out: BPR. The method in brief:
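After intravenous dosing at 10 mg/kg in male SD rats, brain and plasma were sampled at 2 h. Each was mixed with carbamazepine internal standard in acetonitrile and analysed by LC-MS/MS.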

The nature of data set [15]: Ratio of drug level in brain to plasma in Sprague-Dawley rat at 10 mg/kg, po at 2 hrs post dose by LC-MS/MS analysis. The conditions noted are these: brain and plasma, read-out: BPR. It is filed as ADME, organism-based.
Data set [16] in a line: Oral bioavailability in Sprague-Dawley rat at 10 mg/kg by LC-MS/MS analysis. Format: ADME, organism-based. To be noted: in vivo. The method in brief:
as §2

Data set [17] deals with Translocator protein (Rattus norvegicus, UniProt P16257). Briefly: Displacement of [3H]PK11195 from TSPO in Sprague-Dawley rat cerebral cortex membranes after 60 mins by microbeta liquid scintillation counting method. Also on record: species or system Membrane. A general note: In a radioligand displacement assay an active substance lowers the binding of a labelled ligand.

Data set [18] concerns the target Translocator protein (Homo sapiens, UniProt P30536). Briefly: Binding affinity to recombinant human TSPO by SPR assay. The method in brief:
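Biacore T200 at 25 °C with recombinant human TSPO (18 kDa) amine-coupled to a CM5 chip in 10 mM sodium acetate pH 4.5, giving 4000–6000 RU. Compounds from 10 mM DMSO stocks were diluted in PBS-P; running buffer held 1.0% DMSO. Five concentrations, 0.01–5 µM, were injected at 50 µL/min (120 s contact, 300 s dissociation), with blanks and regeneration. KD reported.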

Sequence of Translocator protein (Mus musculus) (P50637 whole entry, looked up): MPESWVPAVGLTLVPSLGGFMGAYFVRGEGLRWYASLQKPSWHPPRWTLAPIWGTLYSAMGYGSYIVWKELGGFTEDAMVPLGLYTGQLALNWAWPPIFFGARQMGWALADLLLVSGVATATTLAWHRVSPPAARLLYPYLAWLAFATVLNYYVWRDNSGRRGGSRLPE
Sequence of Translocator protein (Rattus norvegicus, UniProt P16257) (P16257 whole entry, looked up): as the sequence (P50637 whole entry, looked up) above, with P2S, E3Q, V67I, D77E, A110V, L113M, V149M, P168T counted along it
Sequence of CYP2C19 (P33261 whole entry): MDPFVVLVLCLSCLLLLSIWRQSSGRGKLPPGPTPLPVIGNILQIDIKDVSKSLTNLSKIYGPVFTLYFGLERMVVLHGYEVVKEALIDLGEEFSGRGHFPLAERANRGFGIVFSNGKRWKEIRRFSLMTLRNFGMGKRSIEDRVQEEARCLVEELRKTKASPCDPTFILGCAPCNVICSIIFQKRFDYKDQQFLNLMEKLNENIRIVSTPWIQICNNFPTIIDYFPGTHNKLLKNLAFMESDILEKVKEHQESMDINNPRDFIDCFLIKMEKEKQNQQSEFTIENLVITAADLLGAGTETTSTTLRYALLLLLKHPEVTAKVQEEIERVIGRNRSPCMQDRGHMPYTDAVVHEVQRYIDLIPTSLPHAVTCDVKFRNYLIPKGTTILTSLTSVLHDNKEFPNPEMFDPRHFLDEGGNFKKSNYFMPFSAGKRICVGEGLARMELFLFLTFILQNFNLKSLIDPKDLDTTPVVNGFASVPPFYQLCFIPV
Sequence of CYP3A4 (P08684 whole entry): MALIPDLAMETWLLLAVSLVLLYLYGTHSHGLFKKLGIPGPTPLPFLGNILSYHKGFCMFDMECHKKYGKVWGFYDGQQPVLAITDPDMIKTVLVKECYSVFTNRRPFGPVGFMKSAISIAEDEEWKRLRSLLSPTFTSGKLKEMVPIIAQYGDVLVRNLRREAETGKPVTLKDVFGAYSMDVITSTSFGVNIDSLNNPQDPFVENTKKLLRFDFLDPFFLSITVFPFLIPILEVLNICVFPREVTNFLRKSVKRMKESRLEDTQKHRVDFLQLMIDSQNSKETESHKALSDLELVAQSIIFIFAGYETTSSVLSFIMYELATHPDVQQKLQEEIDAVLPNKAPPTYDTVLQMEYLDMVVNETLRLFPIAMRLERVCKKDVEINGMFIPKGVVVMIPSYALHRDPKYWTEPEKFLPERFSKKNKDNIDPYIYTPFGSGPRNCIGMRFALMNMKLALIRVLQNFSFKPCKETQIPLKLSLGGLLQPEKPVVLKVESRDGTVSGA
Sequence of Translocator protein (Homo sapiens, UniProt P30536) (P30536 whole entry): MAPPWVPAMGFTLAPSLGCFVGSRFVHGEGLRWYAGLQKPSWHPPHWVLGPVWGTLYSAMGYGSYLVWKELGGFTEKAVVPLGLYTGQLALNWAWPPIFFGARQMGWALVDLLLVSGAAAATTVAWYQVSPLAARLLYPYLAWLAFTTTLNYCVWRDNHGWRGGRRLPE
Sequence of Voltage-gated inwardly rectifying potassium channel KCNH2 (Q12809 whole entry): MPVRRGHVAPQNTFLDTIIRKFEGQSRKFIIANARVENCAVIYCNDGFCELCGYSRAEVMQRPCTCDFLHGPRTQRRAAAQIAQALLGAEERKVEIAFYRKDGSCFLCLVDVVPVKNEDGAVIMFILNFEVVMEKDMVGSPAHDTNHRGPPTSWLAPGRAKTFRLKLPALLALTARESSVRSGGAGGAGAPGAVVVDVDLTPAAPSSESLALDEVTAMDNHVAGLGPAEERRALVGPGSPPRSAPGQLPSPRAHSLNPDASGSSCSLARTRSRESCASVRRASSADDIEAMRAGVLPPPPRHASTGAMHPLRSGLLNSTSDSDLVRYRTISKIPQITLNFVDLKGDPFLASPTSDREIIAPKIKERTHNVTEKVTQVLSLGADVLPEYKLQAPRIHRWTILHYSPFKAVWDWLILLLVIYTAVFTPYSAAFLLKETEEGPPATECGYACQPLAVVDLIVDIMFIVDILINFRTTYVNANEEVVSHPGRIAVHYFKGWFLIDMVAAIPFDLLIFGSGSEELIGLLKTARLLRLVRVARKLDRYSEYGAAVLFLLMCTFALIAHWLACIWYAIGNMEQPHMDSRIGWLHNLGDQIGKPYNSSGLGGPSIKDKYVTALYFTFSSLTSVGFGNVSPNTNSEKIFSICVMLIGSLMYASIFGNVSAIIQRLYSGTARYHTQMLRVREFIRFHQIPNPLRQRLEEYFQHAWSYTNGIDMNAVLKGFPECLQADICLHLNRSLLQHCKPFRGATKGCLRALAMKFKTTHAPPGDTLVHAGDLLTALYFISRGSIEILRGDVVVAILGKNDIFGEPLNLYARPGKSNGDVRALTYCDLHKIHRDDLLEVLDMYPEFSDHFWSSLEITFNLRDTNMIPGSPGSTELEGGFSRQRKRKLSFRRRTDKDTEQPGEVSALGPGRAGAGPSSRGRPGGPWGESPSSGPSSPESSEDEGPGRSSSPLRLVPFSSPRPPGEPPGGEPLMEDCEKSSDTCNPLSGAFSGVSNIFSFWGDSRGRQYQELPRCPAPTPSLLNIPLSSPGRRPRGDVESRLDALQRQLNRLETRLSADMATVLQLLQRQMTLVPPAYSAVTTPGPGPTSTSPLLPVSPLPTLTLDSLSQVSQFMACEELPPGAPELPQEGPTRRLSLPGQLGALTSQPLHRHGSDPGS
Sequence of CYP2C9 (P11712 whole entry): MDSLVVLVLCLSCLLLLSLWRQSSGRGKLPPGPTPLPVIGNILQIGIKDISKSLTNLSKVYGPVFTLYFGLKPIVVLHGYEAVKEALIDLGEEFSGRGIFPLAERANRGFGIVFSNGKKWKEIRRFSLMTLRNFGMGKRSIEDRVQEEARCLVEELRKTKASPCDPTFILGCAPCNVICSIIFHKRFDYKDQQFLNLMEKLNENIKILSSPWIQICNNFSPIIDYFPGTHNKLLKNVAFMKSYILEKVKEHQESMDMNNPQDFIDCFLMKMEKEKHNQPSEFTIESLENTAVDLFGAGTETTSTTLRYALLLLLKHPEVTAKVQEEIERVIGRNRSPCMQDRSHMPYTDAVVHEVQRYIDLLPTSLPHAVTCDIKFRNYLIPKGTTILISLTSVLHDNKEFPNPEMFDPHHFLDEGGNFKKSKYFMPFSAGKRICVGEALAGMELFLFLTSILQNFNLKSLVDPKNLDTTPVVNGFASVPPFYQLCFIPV
Sequence of CYP2D6 (P10635 whole entry): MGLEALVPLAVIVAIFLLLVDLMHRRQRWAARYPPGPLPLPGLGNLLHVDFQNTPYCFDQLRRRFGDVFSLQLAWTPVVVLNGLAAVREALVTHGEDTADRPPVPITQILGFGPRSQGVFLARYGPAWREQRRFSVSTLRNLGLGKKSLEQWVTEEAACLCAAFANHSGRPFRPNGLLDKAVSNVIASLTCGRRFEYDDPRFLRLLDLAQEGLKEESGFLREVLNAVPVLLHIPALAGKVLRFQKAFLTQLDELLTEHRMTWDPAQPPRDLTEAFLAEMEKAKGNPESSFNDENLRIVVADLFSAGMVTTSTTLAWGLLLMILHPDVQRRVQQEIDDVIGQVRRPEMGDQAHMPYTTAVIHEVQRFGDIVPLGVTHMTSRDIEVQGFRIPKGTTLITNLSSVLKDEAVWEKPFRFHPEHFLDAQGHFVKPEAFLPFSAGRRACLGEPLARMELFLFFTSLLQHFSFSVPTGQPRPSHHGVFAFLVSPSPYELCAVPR

Turning to `Cc1ccc(C(C)C)cc1NC(=O)Cn1c(Cc2c(Cl)cccc2Cl)nc2ccccc21`, the viability at 24 h, 5 µM in [1] lay in the range of 88 to 109%. The inhibition in data set [2] amounted to 30%; in data set [3] it was 85%. Besides, the activity at 20 min, 10 µM at CYP2D6 was found to be 140%; on CYP2C9, 54.7%; on CYP3A4 it was 224%; on CYP2C19 it was 57.3%. For the same molecule, the half-maximal inhibitory concentration (IC50) in [4] is more than 100000 nM; on Translocator protein [17] it was 74.3 nM. Further, in the data set with Mus musculus, the Activity turned out to be 72%. Also, in data set [5], the AUC(0-inf) was 136 ng·h/mL. Also, the AUC(0-t) in data set [6] was 1750 ng·h/mL; in data set [7], 128 ng·h/mL. Further, the figures for the half-life in [8] and in data set [9] were 2.62 h and 1.49 h, respectively. The highest level in [10] (Cmax) was 70 ng/mL. In addition, the Tmax in [11] was 0.55 h. The same molecule gave an MRT in data set [12] of 1.12 h. The dose excreted in data set [13] was determined as 0.03%. The Kp at 2 h in [14] turned out to be 2.88; in data set [15], 1.02. The same molecule yielded a bioavailability in data set [16] of 3.7%. The same molecule came in with an inhibitory constant (Ki) on Translocator protein [17] of 22.8 nM. The Kd on Translocator protein [18] was found to be 108 nM.

Broadly, the inhibition is how much of the control response was suppressed. The IC50 is the concentration that inhibits the measured activity by half. Lower therefore signals greater potency in that assay. What is called AUC(0-inf) is total exposure, with the tail of the curve extrapolated. A high value points to more exposure. What is called AUC(0-t) is the area under the concentration-time curve up to a stated or last time point. One may read the Cmax as the peak of the concentration-time curve. What is called Tmax is the time at which the peak concentration occurs. In general, MRT refers to the average time that molecules of a dose stay in the body. By bioavailability is commonly meant the share of a dose that reaches the circulation, judged against a reference dose that is usually intravenous. Low values mean poor availability, high ones good availability. As a reminder, the Ki is the equilibrium dissociation constant of an inhibitor or competing ligand from its target. Lower therefore signals tighter binding. What is called Kd is the equilibrium constant for the complex coming apart.
